pEC50, pIC50: −log10 of the molar value.
Legend:
[1] = tested on: CCRF-CEM; test: The cytotoxicity against CEM cells; assay type: functional, cell-based; conditions: Homo sapiens
Method in brief: (§1)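 Cytotoxicity tested at concentrations up to 100 μM in PBM, CEM and Vero cells.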

[2] = In vitro anti-HIV activity in peripheral blood mononuclear cells.; assay type: functional
Method in brief: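 Antiviral assay in primary lymphocytes (peripheral blood mononuclear cells) infected with HIV-1; activity reported as EC50.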

[3] = Toxic activity against VERO cells.; assay type: toxicity, cell-based; conditions: Chlorocebus sabaeus; method in brief: as §1
[4] = Toxic activity against peripheral blood mononuclear cells.; assay type: toxicity; method in brief: as §1
[5] = tested on: HepG2; test: In vitro effective concentration against hepatitis B virus was determined in 2.2.15 cells; assay type: functional, cell-based; conditions: Homo sapiens

| SMILES | pIC50 [1] | pEC50 [2] | pIC50 [3] | pIC50 [4] | pEC50 [5] |
| --- | --- | --- | --- | --- | --- |
| Nc1ccn([C@@H]2C[Se][C@@H](CO)O2)c(=O)n1 | < 4.00 | 5.62 | < 4.00 | < 4.00 | – |
| Nc1nc(=O)n([C@@H]2C[Se][C@@H](CO)O2)cc1F | < 4.00 | < 5.00 | < 4.00 | < 4.00 | – |
| Nc1nc(=O)n([C@H]2C[Se][C@@H](CO)O2)cc1F | < 4.00 | 6.29 | < 4.00 | < 4.00 | 5.92 |
| Nc1ccn([C@H]2C[Se][C@@H](CO)O2)c(=O)n1 | < 4.00 | 6.06 | < 4.00 | < 4.00 | 5.92 |
| Nc1ccn([C@@H]2CSC(CO)O2)c(=O)n1 (single isomer, unassigned) [LAMIVUDINE] | < 4.00 | 7.15 | < 4.00 | < 4.00 | 8.10 |

— ChEMBL document CHEMBL1130145, “Synthesis, anti-human immunodeficiency virus and anti-hepatitis B virus activities of novel oxaselenolane nucleosides” (J Med Chem, 1997)
